Screens as filed in PubChem BioAssay.
Only some compounds are listed: those with a hit (about 2.6% of all), similar ones and a draw of the others.
STEP inh – inhibitors of human striatal-enriched phosphatase STEP; P54829; recombinant STEP, OMFP fluorogenic substrate, fluorescence; inhibition, % at 20 µM; hit rate 0.25% among 360,000; AID 588621;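 active means inhibition at 20 µM, scaled per plate between control wells, above about 37%, limit read from the data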
Target sequence (P54829 whole entry, looked up): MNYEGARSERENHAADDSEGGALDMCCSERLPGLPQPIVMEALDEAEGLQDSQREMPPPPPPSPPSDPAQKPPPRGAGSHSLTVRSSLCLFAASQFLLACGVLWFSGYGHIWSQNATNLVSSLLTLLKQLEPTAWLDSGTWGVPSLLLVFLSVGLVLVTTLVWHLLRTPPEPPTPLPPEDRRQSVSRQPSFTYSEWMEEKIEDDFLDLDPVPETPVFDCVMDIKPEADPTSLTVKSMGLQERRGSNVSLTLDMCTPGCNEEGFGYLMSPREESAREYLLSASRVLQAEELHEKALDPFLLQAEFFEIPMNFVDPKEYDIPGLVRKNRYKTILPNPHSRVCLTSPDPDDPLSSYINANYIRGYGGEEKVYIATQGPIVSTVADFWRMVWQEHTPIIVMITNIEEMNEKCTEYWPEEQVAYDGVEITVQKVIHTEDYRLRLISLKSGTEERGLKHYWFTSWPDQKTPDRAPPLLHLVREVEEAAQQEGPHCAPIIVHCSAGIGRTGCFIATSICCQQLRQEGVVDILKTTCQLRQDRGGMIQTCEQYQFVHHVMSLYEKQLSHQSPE
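Assay system: isolated STEP enzyme. Buffer or medium: pH 6.0 Bis-Tris with DTT and Tween 20. Also added: fluorogenic phosphatase substrate OMFP at 25 µM final. Dosing: 20 µM, 1% DMSO. Timing: 20 min reaction, room temperature, in the dark. Measured by: fluorescence intensity, excitation 480 nm, emission 540 nm. Evaluation: normalized % inhibition.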
Scp1 inh – blocks human Scp-1 phosphatase activity; Q9GZU7; Recombinant Scp1, phosphopeptide, malachite green phosphate absorbance; inhibition, % at 20 µM; hit rate 0.88% among 340,000;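 active means inhibition above about 50% at 20 µM, limit read from the data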
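Times: enzyme reaction 45 min at room temperature, colour 5 min, stabilisation 30 min. Material: SCP-1 catalytic fragment, aa 76-261. Medium: Acidic Tris acetate buffer with magnesium and detergent. Signal: colorimetric free-phosphate detection, absorbance 630 nm. Read-out basis: % inhibition of SCP-1 phosphate liberation. Reagent: Phosphorylated 17-residue peptide substrate.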
NadD inh – inhibitors of Staphylococcus aureus NadD; hit rate 0.78% among 360,000; purified NadD enzyme, colorimetric absorbance read-out; inhibition, % at 20 µM; AID 602399; in the data active means inhibition above about 26%
rCAG binder – r(CAG) repeat RNA binding. inhibition, % at 3 µM. TO-PRO-1 dye displacement fluorescence. hit rate 1.3% among 370,000;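 active means inhibition above the plate cutoff, the mean of all test compounds on that plate plus 3 SD, cut at about 35% in these data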;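 further: higher means more dye released from RNA so lower well fluorescence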
LMPTP block – blocks human LMPTP phosphatase; AID 651560; recombinant LMPTP-A, OMFP fluorogenic substrate, fluorescence intensity; hit rate 0.22% among 360,000; inhibition, % at 20 µM; P24666;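 active means compounds that cut the enzyme signal by at least half of the control window in the single-dose screen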
Target sequence (P24666 whole entry, looked up): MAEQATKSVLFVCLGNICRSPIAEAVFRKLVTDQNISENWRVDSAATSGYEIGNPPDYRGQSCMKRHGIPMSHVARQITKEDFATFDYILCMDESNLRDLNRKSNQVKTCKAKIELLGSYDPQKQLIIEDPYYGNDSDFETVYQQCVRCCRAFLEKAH
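material = LMPTP-A | quantity = 0.625 nM enzyme | reagent = OMFP substrate, 400 µM final | buffer or medium = Bis-Tris pH 6.0, DTT, detergent | detection = endpoint fluorescence intensity from OMFP dephosphorylation | dosing = single 20 µM dose | read-out basis = % inhibition relative to no-enzyme and uninhibited control wells | control set = no-enzyme and uninhibited controls | timing = 50 min at room temperature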
NadD conf – confirmation of Staphylococcus aureus NadD inhibitors | shares compounds with NadD inh | purified S. aureus NadD, colorimetric enzyme assay | inhibition, % at 20 µM | hit rate 13% among 2,000; in the data active means inhibition mostly above about 42%, no sharp cut-off; inactive means mostly below about 42%
Each line names hits and unclear results; the compound was inactive in the other large screens (follow-up assays come after a bar, where shown).

COc1cc(C#Cc2c(-c3cncn3C)n(C)c3ccc(-c4cnc(N5CCOCC5)nc4)cc23)cc(OC)c1	NadD inh 45 | NadD conf inactive
CN1[C@H](Cc2ccccc2)COc2cc(N3CCSCC3)ccc2S1(=O)=O	none (no result: STEP inh, Scp1 inh, NadD inh, LMPTP block)
COc1ccc(/C=C2/Sc3ccc(C(=O)NCCN4CCCCCC4)cc3NC2=O)cc1	NadD inh 56 | NadD conf inactive
O=C(c1cccc(S(=O)(=O)Nc2ccccc2Cl)c1)N1CCCCCC1	none
COc1ccc(OC)c(-c2oc3ccccc3c(=O)c2O)c1	none
O=C(N/N=C/c1cc([N+](=O)[O-])ccc1O)C(O)(c1ccccc1)c1ccccc1	none
CCC(CO)N=CC1=C(O)CC(C)(C)CC1=O (stereo not drawn)	none
CC(=O)Nc1c(-c2ccc(C(F)(F)F)cc2)nc2ncccn12	none (no result: STEP inh, Scp1 inh, NadD inh, LMPTP block)
Cc1[nH]c2c(ccc3ccccc32)c1C1C(CCN)C1(C)C (stereo not drawn)	NadD inh 33 | NadD conf inactive
CC1CCCN(C(=S)SCC(=O)c2cc(Br)cc(Br)c2O)C1 (stereo not drawn)	NadD inh 64 | NadD conf inactive
Cc1ccccc1CSCC1Nc2ccc(C(=O)NCCc3ccccc3)cc2NC1=O (stereo not drawn)	NadD inh 45 (no result: Scp1 inh) | NadD conf 74
Cc1onc(-c2c(F)cccc2Cl)c1C(=O)Nc1ccc(S(=O)(=O)N2CCOCC2)cc1	none
COc1ccc(Cn2c(SCc3ccccc3C)nc3cc(OC)c(OC)cc3c2=N)cc1	NadD inh 30 (no result: Scp1 inh) | NadD conf inactive
CC(=O)c1cccc(CN2CCCC(C(=O)Nc3ccc(-c4ccco4)cc3)C2)c1 (stereo not drawn)	NadD inh 32 | NadD conf inactive
CCOC(=O)c1sc2nc3c(SCC(=O)O)cc(C(=O)c4cc(F)ccc4O)cn3c(=O)c2c1C	NadD inh 33 | NadD conf inactive
c1ccc(OCc2nnc(SCc3nc4ccccc4[nH]3)n2-c2ccccc2)cc1	none (no result: STEP inh, Scp1 inh, NadD inh, LMPTP block)
Cc1nn(CC(=O)Nc2ccc3c(c2)nc(CCN2CCCCC2)n3C)c(=O)c2ccccc12	none
Cc1sc(NC(=O)Cc2ccc3c(c2)OCO3)nc1-c1ccc2c(c1)CCN2C(=O)c1cccc(F)c1	NadD inh 34 | NadD conf inactive
C=CCN(CC=C)S(=O)(=O)c1ccc(NC(=S)NC(=O)/C=C/c2cccc3ccccc23)cc1	NadD inh 31 | NadD conf inactive
O=C(COC(=O)c1ccc(Br)o1)Nc1nc2c(F)c(F)c(F)cc2s1	NadD inh 34, LMPTP block 60 | NadD conf inactive
O=C(CCCN1C(=O)S/C(=C/c2ccccc2)C1=S)Nc1ccc(C(=O)O)cc1	none
N#C/C(=C\c1c[nH]c2ccccc12)C(=O)Nc1ncc(Cc2ccc(Cl)cc2Cl)s1	NadD inh 38 | NadD conf inactive
COC(=O)[C@H](C(C)C)N(Cc1cn(Cc2ccccc2)nn1)S(=O)(=O)c1ccccc1Br	none (no result: STEP inh, Scp1 inh, NadD inh, LMPTP block)
N#C/C(=C/c1ccc(-c2ccc([N+](=O)[O-])cc2)o1)C(=O)Nc1nc(-c2cccs2)cs1	NadD inh 48 | NadD conf inactive
COc1ccc2[nH]c3nc(SCC(=O)NNC(=O)c4ccc(OC)c(OC)c4)nnc3c2c1	none
COc1ccc(-c2ccc(-c3nc4c(c(=O)[nH]c(=O)n4Cc4ccccc4)n3C)o2)c([N+](=O)[O-])c1	NadD inh 52 | NadD conf inactive
CCOC(=O)N(C)[C@H]1C[C@H]2c3[nH]c4c(-c5ccc6c(c5)OCO6)cccc4c3CCN2C(=O)[C@H]1[C@H](C)O	none (no result: STEP inh, Scp1 inh, NadD inh, LMPTP block)
CCS(=O)(=O)Nc1ccc2c(c1)C(=O)N(C)[C@@H]1CC[C@H](CC(=O)NCCOC)O[C@H]1CO2	none (no result: STEP inh, Scp1 inh, NadD inh, LMPTP block)
CC(C)Cn1c(-c2csc3ccccc23)n[nH]c1=S	NadD inh 34 | NadD conf inactive
CC(=O)N1CCN(C2=Nc3ccccc3Sc3ccccc32)CC1	none (no result: STEP inh, Scp1 inh, NadD inh, LMPTP block)
CCOc1ccc(C2C(C#N)=C(N)N(c3sc4c(c3C#N)CCCC4)C3=C2C(=O)CCC3)cc1 (stereo not drawn)	NadD inh 55 | NadD conf inactive
CCc1ccc(OCC(=O)N/N=C/c2cc([N+](=O)[O-])ccc2N2CCCCCC2)cc1	none
COc1ccc(NC(=O)c2cc(-c3ccco3)nc3ccccc23)cc1S(=O)(=O)N1CCOCC1	Scp1 inh 85, NadD inh 30 | NadD conf 67
C/C(CCC12CC3CC(CC(C3)C1)C2)=N\NC(N)=S	NadD inh 34 | NadD conf inactive
COc1ccc(NC(=O)COC(=O)c2cccc(S(=O)(=O)N(C)C)c2)cc1	none
COCCn1c(-c2ccc(-c3ccc([N+](=O)[O-])cc3Br)o2)nc2c1c(=O)[nH]c(=O)n2CC(C)C	NadD inh 44 | NadD conf inactive
N#Cc1c(N2CCN(c3ccc(F)cc3)CC2)nc(N)c2c(N)nc3c(c12)CC(=O)N3C1CC1	NadD inh 44 | NadD conf inactive
COC(=O)c1ccc(/C=C2/SC(=S)N(CCCC(=O)Nc3ccc(O)cc3)C2=O)cc1	none
CCOC(=O)[C@@]12CN(C(=O)OC(C)(C)C)CC=C1N(Cc1ccc(OC)cc1)C(=O)[C@H]2CC(=O)N1CCN(C(=O)c2ccco2)CC1	none (no result: STEP inh, Scp1 inh, NadD inh, LMPTP block)
Cc1ccc(Nc2nnc(C3C(=O)N(C)C4(C)CC3c3cc(Br)ccc3O4)s2)cc1 (stereo not drawn)	NadD inh 28 | NadD conf inactive
COc1ccc(-c2csc(NC(=O)c3cc(-c4cccs4)nc4ccccc34)n2)c(OC)c1	NadD inh 34 | NadD conf inactive
Oc1ccc(Br)cc1/C=N/n1c(-c2ccccc2)n[nH]c1=S	none
O=C(/C=C/c1ccc(F)cc1)NC(=S)NNC(=O)[C@H]1C[C@@H]1c1ccccc1	NadD inh 40 | NadD conf inactive
O=c1cc(CSc2nc(NCc3ccc(Cl)cc3)c3ccccc3n2)nc2ccc(Cl)cn12	NadD inh 33 | NadD conf inactive
O=C(Cn1nnc(-c2ccncc2)n1)Nc1ccc(F)cc1F	none (no result: STEP inh, Scp1 inh, NadD inh, LMPTP block)
Cc1sc2nc(COC(=O)c3cccc(S(=O)(=O)N(C)c4ccccc4)c3)[nH]c(=O)c2c1C	NadD inh 37 | NadD conf inactive
O=c1/c(=C\c2ccc(O)cc2)sc2n1C(c1ccccc1)C(c1ccccc1)=NN=2 (stereo not drawn)	NadD inh 39 | NadD conf 57
O=C(Nc1ccc(-c2csc(Nc3ccc(Cl)cc3)n2)cc1)c1cc([N+](=O)[O-])cc(C(F)(F)F)c1	NadD inh 43 | NadD conf inactive
CCN1CCN(Cc2ccc(NC(=O)c3ccc(C)c(NC(=O)c4cc(-c5ccc(Br)cc5)n[nH]4)c3)cc2C(F)(F)F)CC1	NadD inh 32 | NadD conf inactive
CC(=O)N1C[C@@H](c2c[nH]c3ccccc23)C=C[C@H]1C(=O)NS(=O)(=O)c1ccc(C)cc1	none (no result: STEP inh, Scp1 inh, NadD inh, LMPTP block)
COc1cc(/C=C2/C(=N)N3N=C(C(C)C)SC3=NC2=O)ccc1OS(=O)(=O)c1ccccc1	none
O=C(N/N=C/c1coc2ccccc2c1=O)c1cn(-c2ccccc2)nc1-c1ccccc1	NadD inh 36 | NadD conf inactive
